# Results: ChEMBL document CHEMBL5257120 (Bioorg Med Chem, 2023)
# Columns and labels:
# MDA-MB-231 = assay: Cytotoxicity against human MDA-MB-231 cells incubated for 72 hrs by Sulphorhodamine assay; assay type: functional, cell-based; settings: MDA-MB-231, 72 h
# K562 = assay: Cytotoxicity against human K562 cells incubated for 72 hrs by Sulphorhodamine assay; assay type: functional, cell-based; settings: K562, 72 h
# [1] = Cytotoxicity against african green monkey Vero cells incubated for 72 hrs by Sulphorhodamine assay; assay type: toxicity, cell-based; settings: African green monkey (Chlorocebus sabaeus)
# [2] = Selectivity index, ratio of IC50 for african green monkey Vero cells to IC50 for human K562 cells; assay type: toxicity; settings: Vero cells versus K562 cells, read-out: Ratio IC50
# [3] = Antiinflammatory activity in mouse peritoneal macrophage assessed as inhibition of LPS-induced TNFalpha production at 10 ug/ml relative to control; assay type: functional; parameters: scale not given: the % may be the effect or the level left; settings: dose 10 µg/ml
# [4] = Antiinflammatory activity in mouse peritoneal macrophage assessed as reduction in LPS-induced IL6 production at 10 ug/ml; assay type: functional; settings: dose 10 µg/ml
# [5] = Antiinflammatory activity in mouse peritoneal macrophage assessed as inhibition of LPS-induced IL6 production at 1 ug/ml relative to control; assay type: functional; parameters: scale not given: the % may be the effect or the level left; settings: dose 1 µg/ml
# [6] = Toxicity in Swiss albino mouse assessed as change in body weight at 300 mg/kg, po administered for 7 days (reference value: 29.35 +/- 0.57 g); assay type: organism-based; settings: in vivo, 168 h, time 7 day
# [7] = Toxicity in Swiss albino mouse assessed as haemoglobin level at 5 mg/kg, po administered for 7 days (reference value: 15.66 +/- 0.80 g/dl); assay type: organism-based; settings: in vivo, 168 h, time 7 day
# [8] = Toxicity in Swiss albino mouse assessed as haemoglobin level at 300 mg/kg, po administered for 7 days (reference value: 15.66 +/- 0.80 g/dl); assay type: organism-based; settings: in vivo, 168 h, time 7 day
# [9] = Toxicity in Swiss albino mouse assessed as haemoglobin level at 1000 mg/kg, po administered for 7 days (reference value: 15.66 +/- 0.80 g/dl); assay type: organism-based; settings: in vivo, 168 h, time 7 day
# [10] = Toxicity in Swiss albino mouse assessed as RBC level at 5 mg/kg, po administered for 7 days (reference value: 7.13 +/- 0.40 million/mm3); assay type: organism-based, Erythrocyte; settings: in vivo, 168 h, time 7 day
# Outline: (§1)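 Single acute oral dose (5, 50, 300 or 1000 mg/kg) given to Swiss albino mice, n = 6, with 7-day observation. At the end, haematological and serum biochemical parameters were measured. Compared with untreated controls; mean ± SE, ANOVA, p < 0.05.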
# [11] = Toxicity in Swiss albino mouse assessed as RBC level at 50 mg/kg, po administered for 7 days (reference value: 7.13 +/- 0.40 million/mm3); assay type: organism-based, Erythrocyte; settings: in vivo, 168 h, time 7 day; outline: as §1
# [12] = Toxicity in Swiss albino mouse assessed as WBC level at 5 mg/kg, po administered for 7 days (reference value: 5.29 +/- 0.51 10^3/mm3); assay type: organism-based; settings: in vivo, 168 h, time 7 day
# [13] = Toxicity in Swiss albino mouse assessed as WBC level at 50 mg/kg, po administered for 7 days (reference value: 5.29 +/- 0.51 10^3/mm3); assay type: organism-based; settings: in vivo, 168 h, time 7 day
# [14] = Toxicity in Swiss albino mouse assessed as WBC level at 1000 mg/kg, po administered for 7 days (reference value: 5.29 +/- 0.51 10^3/mm3); assay type: organism-based; settings: in vivo, 168 h, time 7 day; outline: as §1
# [15] = Hepatotoxicity in Swiss albino mouse assessed as alkaline phosphatase level at 5 mg/kg, po administered for 7 days (reference value: 260.10 +/- 26.76 U/L); assay type: toxicity, organism-based; settings: in vivo, 168 h, time 7 day; outline: as §1
# [16] = Hepatotoxicity in Swiss albino mouse assessed as alkaline phosphatase level at 50 mg/kg, po administered for 7 days (reference value: 260.10 +/- 26.76 U/L); assay type: toxicity, organism-based; settings: in vivo, 168 h, time 7 day; outline: as §1
# [17] = Hepatotoxicity in Swiss albino mouse assessed as alkaline phosphatase level at 1000 mg/kg, po administered for 7 days (reference value: 260.10 +/- 26.76 U/L); assay type: toxicity, organism-based; settings: in vivo, 168 h, time 7 day; outline: as §1
# [18] = Hepatotoxicity in Swiss albino mouse assessed as SGPT level at 1000 mg/kg, po administered for 7 days (reference value: 17.01 +/- 2.33 U/L); assay type: toxicity, organism-based; settings: in vivo, 168 h, time 7 day; outline: as §1
# [19] = Hepatotoxicity in Swiss albino mouse assessed as albumin level at 5 mg/kg, po administered for 7 days (reference value: 4.12 +/- 0.17 g/dl); assay type: toxicity, organism-based; settings: in vivo, 168 h, time 7 day; outline: as §1
# [20] = Hepatotoxicity in Swiss albino mouse assessed as serum protein level at 50 mg/kg, po administered for 7 days (reference value: 5.73 +/- 0.21 mg/ml); assay type: toxicity, organism-based; settings: in vivo, 168 h, time 7 day; outline: as §1
# [21] = Hepatotoxicity in Swiss albino mouse assessed as serum protein level at 300 mg/kg, po administered for 7 days (reference value: 5.73 +/- 0.21 mg/ml); assay type: toxicity, organism-based; settings: in vivo, 168 h, time 7 day; outline: as §1
# [22] = Hepatotoxicity in Swiss albino mouse assessed as serum protein level at 1000 mg/kg, po administered for 7 days (reference value: 5.73 +/- 0.21 mg/ml); assay type: toxicity, organism-based; settings: in vivo, 168 h, time 7 day; outline: as §1
# [23] = Renal toxicity in Swiss albino mouse assessed as creatinine level at 5 mg/kg, po administered for 7 days (reference value: 0.76 +/- 0.06 mg/dl); assay type: organism-based; settings: in vivo, 168 h, time 7 day; outline: as §1
# [24] = Renal toxicity in Swiss albino mouse assessed as creatinine level at 50 mg/kg, po administered for 7 days (reference value: 0.76 +/- 0.06 mg/dl); assay type: organism-based; settings: in vivo, 168 h, time 7 day; outline: as §1
# [25] = Renal toxicity in Swiss albino mouse assessed as creatinine level at 300 mg/kg, po administered for 7 days (reference value: 0.76 +/- 0.06 mg/dl); assay type: organism-based; settings: in vivo, 168 h, time 7 day; outline: as §1
# [26] = Toxicity in Swiss albino mouse assessed as cholesterol level at 5 mg/kg, po administered for 7 days (reference value: 140.17 +/- 3.76 mg/dl); assay type: organism-based; settings: in vivo, 168 h, time 7 day
# [27] = Toxicity in Swiss albino mouse assessed as cholesterol level at 300 mg/kg, po administered for 7 days (reference value: 140.17 +/- 3.76 mg/dl); assay type: organism-based; settings: in vivo, 168 h, time 7 day
# [28] = Toxicity in Swiss albino mouse assessed as cholesterol level at 1000 mg/kg, po administered for 7 days (reference value: 140.17 +/- 3.76 mg/dl); assay type: organism-based; settings: in vivo, 168 h, time 7 day
# [29] = Toxicity in Swiss albino mouse assessed as triglyceride level at 1000 mg/kg, po administered for 7 days (reference value: 136.88 +/- 3.12 mg/dl); assay type: organism-based; settings: in vivo, 168 h, time 7 day
# [30] = Toxicity in Swiss albino mouse assessed as change in absolute liver weight at 5 to 1000 mg/kg, po administered for 7 days; assay type: organism-based; settings: in vivo, 168 h, dose 5-1000 mg/kg, time 7 day
# [31] = Toxicity in Swiss albino mouse assessed as change in absolute lungs weight at 5 to 1000 mg/kg, po administered for 7 days; assay type: organism-based; settings: in vivo, 168 h, dose 5-1000 mg/kg, time 7 day
# [32] = Toxicity in Swiss albino mouse assessed as change in absolute brain weight at 5 to 1000 mg/kg, po administered for 7 days; assay type: organism-based; settings: in vivo, 168 h, dose 5-1000 mg/kg, time 7 day
# [33] = Toxicity in Swiss albino mouse assessed as change in absolute spleen weight at 5 to 1000 mg/kg, po administered for 7 days; assay type: organism-based; settings: in vivo, 168 h, dose 5-1000 mg/kg, time 7 day
# [34] = Toxicity in Swiss albino mouse assessed as change in absolute heart weight at 5 to 1000 mg/kg, po administered for 7 days; assay type: organism-based; settings: in vivo, 168 h, dose 5-1000 mg/kg, time 7 day
# [35] = Toxicity in Swiss albino mouse assessed as change in relative heart weight at 5 to 1000 mg/kg, po administered for 7 days; assay type: organism-based; settings: in vivo, 168 h, dose 5-1000 mg/kg, time 7 day
# [36] = Toxicity in Swiss albino mouse assessed as behavioural changes at 5 to 1000 mg/kg, po administered for 7 days; assay type: organism-based; settings: in vivo, 168 h, dose 5-1000 mg/kg, time 7 day
smiles,measurement,setting,value
COc1cc(C2/C(=C/c3ccc(/C=C/C(=O)NO)cc3)C(=O)c3cc(OC)c(OC)c(OC)c32)cc(OC)c1OC (stereo not drawn),IC50,MDA-MB-231,0.36 µM
same,IC50,K562,3.27 µM
same,IC50 at 72 h,[1],100 µM
same,selectivity ratio,[2],30.7
same,Activity,[3],29.22%
same,Activity,[4],2199.42 pg/mL
same,Activity,[5],13.14%
same,Activity,[6],30.22 g
same,Activity,[7],17.63 g/dL
same,Activity,[8],16.77 g/dL
same,Activity,[9],16.73 g/dL
same,Activity,[10],8.96 million/mm3
same,Activity,[11],8.82 million/mm3
same,Activity,[12],5.01 10^3/mm3
same,Activity,[13],4.34 10^3/mm3
same,Activity,[14],4.73 10^3/mm3
same,Activity,[15],221.34 U/L
same,Activity,[16],281.72 U/L
same,Activity,[17],277.51 U/L
same,Activity,[18],22.91 U/L
same,Activity,[19],4.34 g/dL
same,Activity,[20],5.64 mg/mL
same,Activity,[21],5.45 mg/mL
same,Activity,[22],5.87 mg/mL
same,Activity,[23],0.58 mg/dL
same,Activity,[24],0.69 mg/dL
same,Activity,[25],0.64 mg/dL
same,Activity,[26],162.42 mg/dL
same,Activity,[27],157.14 mg/dL
same,Activity,[28],157.22 mg/dL
same,Activity,[29],130.21 mg/dL
same,Activity,[30],Non-Toxic
same,Activity,[31],Non-Toxic
same,Activity,[32],Non-Toxic
same,Activity,[33],Non-Toxic
same,Activity,[34],Non-Toxic
same,Activity,[35],Non-Toxic
same,Activity,[36],Non-Toxic
